Assay results reported in ChEMBL document CHEMBL1275449, “Potent in vitro antifungal activities of naturally occurring acetylenic acids” (Antimicrob Agents Chemother, 2008).
In brackets after ≈: the same amount, converted by molar mass. Activity calls are given as the source filed them. No cut-off for these calls is given here.

What was measured:
Candida albicans [1] = assay: Antifungal activity against Candida albicans ATCC 14053 at 542.7 uM after 48 hrs by CLSI method; format: functional, organism-based
Trichophyton rubrum [2] = assay: Antifungal activity against Trichophyton rubrum ATCC MYA-4438 at 542.7 uM after 5 days by CLSI method; format: functional, organism-based
Candida albicans [3] = assay: Antifungal activity against Candida albicans assessed as inhibition of growth at 100 uM; format: functional, organism-based
Candida tropicalis [4] = assay: Antifungal activity against Candida tropicalis ATCC 750 at 542.7 uM after 48 hrs by CLSI method; format: functional, organism-based
In short: (§1)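 Yeast suspensions made from 3-5 colonies off 24-72 h SD agar plates in saline. They were diluted by OD630 standard curve in RPMI 1640 (0.2% dextrose, 0.03% glutamine, 0.165 M MOPS, pH 7.0) to 1.5 × 10³ CFU/ml. Twofold dilutions (11 concentrations, 20% DMSO-saline) run in duplicate. OD530 read before and after 35°C, 48 h. Line values are top test concentrations; no-growth endpoints give MIC/MFC.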

Cryptococcus neoformans [5] = assay: Antifungal activity against Cryptococcus neoformans ATCC 90113 after 72 hrs by CLSI method; format: functional, organism-based; conditions: ATCC 90113, 72 h
In short: (§2)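 SD broth replaced RPMI because growth in RPMI was poor; other CLSI conditions were kept. Inoculum was 1.5 × 10³ CFU/ml from colonies on SD agar, checked by plating. Twofold serial dilutions (11 concentrations) in 20% DMSO-saline were tested in duplicate. OD530 was read before and after incubation at 35°C for 72 h. Percent growth gave IC50; the MIC is the lowest concentration with no detectable growth.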

Candida albicans [6] = assay: Antifungal activity against Candida albicans ATCC 32354 after 48 hrs by CLSI method; format: functional, organism-based; conditions: ATCC 32354, 48 h
In short: (§3)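 CLSI broth microdilution. Colonies from 24–72 h SD agar suspended in saline and sized by OD630 standard curve. Inoculum 1.5 × 10³ CFU/ml (final) in RPMI 1640 (0.2% dextrose, 0.03% glutamine, 0.165 M MOPS, pH 7.0). Twofold dilutions (11 levels) from 20% DMSO-saline, in duplicate. 35°C for 48 h, OD530 read before and after. IC50 fitted from % growth. MIC: no detectable growth. MFC: subculture onto SD agar.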

Cryptococcus neoformans [7] = assay: Antifungal activity against Cryptococcus neoformans ATCC 66031 after 72 hrs by CLSI method; format: functional, organism-based; conditions: ATCC 66031, 72 h; in short: as §2
[8] = tested on: Trichophyton mentagrophytes; assay: Antifungal activity against Trichophyton mentagrophytes ATCC 9533 by CLSI method; format: functional, organism-based
In short: (§4)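 Growth scraped from 1- to 6-week-old potato dextrose slants and filtered through Miracloth. Diluted in 5% Alamar blue-RPMI 1640 (MOPS pH 7.0) to 2.7 × 10⁴ CFU/ml. Eleven twofold dilutions in duplicate. Fluorescence at 544 nm excitation/590 nm emission read before and after 35°C, 5 days. IC50 fitted from percent growth. MIC taken as no detectable growth; MFC from clear or blue wells plated on PD agar.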

Candida albicans [9] = assay: Antifungal activity against Fluconazole resistant Candida albicans clinical isolate 17 after 48 hrs by CLSI method; format: functional, organism-based; in short: as §3
Candida tropicalis [10] = assay: Antifungal activity against Candida tropicalis ATCC 750 after 48 hrs by CLSI method; format: functional, organism-based; conditions: ATCC 750, 48 h; in short: as §1
Candida parapsilosis [11] = assay: Antifungal activity against Candida parapsilosis ATCC 22019 at 542.7 uM after 48 hrs by CLSI method; format: functional, organism-based; in short: as §1
Candida albicans [12] = assay: Antifungal activity against Candida albicans ATCC 90028 at 542.7 uM after 48 hrs by CLSI method; format: functional, organism-based
In short: (§5)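 Candida inocula came from 24–72-h SD agar colonies suspended in saline. They were diluted by OD630 standard curve into RPMI 1640 (0.2% dextrose, 0.03% glutamine, 0.165 M MOPS, pH 7.0) to 1.5 × 10³ CFU/ml. Compounds were run as 11 twofold dilutions in 20% DMSO-saline, in duplicate, at 35°C for 48 h, with OD530 read before and after. Percent growth at the top concentration, IC50, MIC, and MFC (SD agar plating) were derived.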

[13] = tested on: Trichophyton mentagrophytes; assay: Antifungal activity against Trichophyton mentagrophytes ATCC MYA-4439 at 542.7 uM after 5 days by CLSI method; format: functional, organism-based
Candida albicans [14] = assay: Antifungal activity against Candida albicans ATCC 60193 at 542.7 uM after 48 hrs by CLSI method; format: functional, organism-based; in short: as §5
Candida albicans [15] = assay: Antifungal activity against Fluconazole resistant Candida albicans isolate 1 at 542.7 uM after 48 hrs by CLSI method; format: functional, organism-based
In short: (§6)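 Candida in CLSI broth microdilution. Saline colony suspension set to 1.5 × 10³ CFU/ml (final) in MOPS-buffered RPMI 1640, pH 7.0. Test agent given as twofold serial dilutions in 20% DMSO-saline, duplicate wells. 35°C for 48 h. Growth read as OD530 before and after incubation. Percent inhibition scored at the highest test concentration.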

Aspergillus flavus = assay: Antifungal activity against Aspergillus flavus ATCC 204304 at 542.7 uM after 48 hrs by CLSI method; format: functional, organism-based
Candida albicans [16] = assay: Antifungal activity against Candida albicans ATCC 32354 at 542.7 uM after 48 hrs by CLSI method; format: functional, organism-based; in short: as §5
Nakaseomyces glabratus = assay: Antifungal activity against Candida glabrata ATCC 90030 at 542.7 uM after 48 hrs by CLSI method; format: functional, organism-based; in short: as §5
Candida albicans [17] = assay: Antifungal activity against Candida albicans ATCC 14053 after 48 hrs by CLSI method; format: functional, organism-based; conditions: ATCC 14053, 48 h; in short: as §3
Candida albicans [18] = assay: Antifungal activity against Candida albicans assessed as inhibition of morphogenesis at 10 uM; format: functional, organism-based
[19] = tested on: Trichophyton mentagrophytes; assay: Antifungal activity against Trichophyton mentagrophytes ATCC 9533 at 542.7 uM after 5 days by CLSI method; format: functional, organism-based
Aspergillus fumigatus [20] = assay: Antifungal activity against Aspergillus fumigatus ATCC 90906 at 542.7 uM after 48 hrs by CLSI method; format: functional, organism-based
Candida parapsilosis [21] = assay: Antifungal activity against Candida parapsilosis ATCC 22019 after 48 hrs by CLSI method; format: functional, organism-based; conditions: Lodderomyces parapsilosis, ATCC 22019, 48 h; in short: as §1
Candida albicans [22] = assay: Antifungal activity against Fluconazole resistant Candida albicans isolate 17 at 542.7 uM after 48 hrs by CLSI method; format: functional, organism-based; in short: as §6
Aspergillus niger [23] = assay: Antifungal activity against Aspergillus niger ATCC 16404 at 542.7 uM after 48 hrs by CLSI method; format: functional, organism-based
[24] = tested on: Trichophyton mentagrophytes; assay: Antifungal activity against Trichophyton mentagrophytes ATCC MYA-4439 by CLSI method; format: functional, organism-based; in short: as §4
Trichophyton rubrum [25] = assay: Antifungal activity against Trichophyton rubrum ATCC 10218 by CLSI method; format: functional, organism-based; in short: as §4
Trichophyton rubrum [26] = assay: Antifungal activity against Trichophyton rubrum ATCC MYA-4438 by CLSI method; format: functional, organism-based; in short: as §4
Candida albicans [27] = assay: Antifungal activity against Candida albicans ATCC 60193 after 48 hrs by CLSI method; format: functional, organism-based; conditions: ATCC 60193, 48 h; in short: as §3
Pichia kudriavzevii [28] = assay: Antifungal activity against Candida krusei ATCC 6258 at 542.7 uM after 48 hrs by CLSI method; format: functional, organism-based; in short: as §1
Candida albicans [29] = assay: Antifungal activity against Candida albicans ATCC 200955 after 48 hrs by CLSI method; format: functional, organism-based; conditions: ATCC 200955, 48 h; in short: as §3
Aspergillus niger [30] = assay: Antifungal activity against Aspergillus niger ATCC 16404 after 48 h by CLSI method; conditions: ATCC 16404, 48 h
Candida albicans [31] = assay: Antifungal activity against Candida albicans ATCC 200955 at 542.7 uM after 48 hrs by CLSI method; format: functional, organism-based; in short: as §5
Trichophyton rubrum [32] = assay: Antifungal activity against Trichophyton rubrum ATCC 10218 at 542.7 uM after 5 days by CLSI method; format: functional, organism-based
Aspergillus fumigatus [33] = assay: Antifungal activity against Aspergillus fumigatus ATCC 204305 at 542.7 uM after 48 hrs by CLSI method; format: functional, organism-based
Pichia kudriavzevii [34] = assay: Antifungal activity against Candida krusei ATCC 6258 after 48 hrs by CLSI method; format: functional, organism-based; conditions: ATCC 6258, 48 h; in short: as §5
Candida albicans [35] = assay: Antifungal activity against Fluconazole resistant Candida albicans clinical isolate 1 after 48 hrs by CLSI method; format: functional, organism-based; in short: as §3

For `C=CCCCCCCCCC(=O)O` [UNDECYLENIC ACID], the Activity (Candida albicans [1]) was “inactive”, the Activity (Trichophyton rubrum [2]) was “inactive” and the inhibition (Candida albicans [3]) was “inactive”. The Activity (Candida tropicalis [4]) was “inactive”, the IC50 (Cryptococcus neoformans [5]) was 25.3 µM and the MFC (Cryptococcus neoformans [5]) was 543 µM (≈ 100 µg/mL). It also gave an MIC (Cryptococcus neoformans [5]) of 271 µM (≈ 50 µg/mL), an IC50 (Candida albicans [6]) of over 543 µM and an IC50 (Cryptococcus neoformans [7]) of 2.7 µM. For the same compound, the MFC (Cryptococcus neoformans [7]) was 271 µM (≈ 50 µg/mL), the MIC (Cryptococcus neoformans [7]) was 136 µM (≈ 25 µg/mL) and the IC50 [8] was 279 µM. The MIC [8] was 543 µM (≈ 100 µg/mL), the IC50 (Candida albicans [9]) was over 543 µM and the IC50 (Candida tropicalis [10]) was over 543 µM. For the same compound, the Activity (Candida parapsilosis [11]) was “inactive”, the Activity (Candida albicans [12]) was “inactive” and the Activity [13] was “inactive”. For the same compound, the Activity (Candida albicans [14]) was “inactive”, the Activity (Candida albicans [15]) was “inactive” and the Activity (Aspergillus flavus) was “inactive”. The Activity (Candida albicans [16]) was “inactive”, the Activity (Nakaseomyces glabratus) was “inactive” and the IC50 (Candida albicans [17]) was over 543 µM. The inhibition (Candida albicans [18]) was “Active”, the Activity [19] was “inactive” and the Activity (Aspergillus fumigatus [20]) was “inactive”. The IC50 (Candida parapsilosis [21]) was over 543 µM, the Activity (Candida albicans [22]) was “inactive” and the Activity (Aspergillus niger [23]) was “inactive”. The IC50 [24] was 379 µM, the MIC [24] was 543 µM (≈ 100 µg/mL) and the IC50 (Trichophyton rubrum [25]) was 270 µM. The MIC (Trichophyton rubrum [25]) was 543 µM (≈ 100 µg/mL), the IC50 (Trichophyton rubrum [26]) was 111 µM and the MIC (Trichophyton rubrum [26]) was 543 µM (≈ 100 µg/mL). For the same compound, the IC50 (Candida albicans [27]) was over 543 µM, the Activity (Pichia kudriavzevii [28]) was “inactive” and the IC50 (Candida albicans [29]) was over 543 µM. The IC50 (Aspergillus niger [30]) was 415 µM, the Activity (Candida albicans [31]) was “inactive” and the Activity (Trichophyton rubrum [32]) was “inactive”. For the same compound, the Activity (Aspergillus fumigatus [33]) was “inactive”, the IC50 (Pichia kudriavzevii [34]) was over 543 µM and the IC50 (Candida albicans [35]) was over 543 µM.
